# Assays:
# FRα = conditions: O4 replaced by an amino group; cited from earlier work
# reduced folate carrier = conditions: folate-binding affinity of reduced folate carrier; cited from earlier work
# [1] = system: FRα Y175, K136 and R106 alanine mutants; test: saturation radioligand-binding assay, FRα Y175, K136 and R106 mutants; set-up: species or system human; conditions: mutations of Y175, K136 and R106 (bond lengths ≥3.1 Å)
# Outline: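 Human FRα alanine mutants made by site-directed mutagenesis, expressed as Fc fusions in transiently transfected HEK293 cells and Ni-NTA purified. 40 nM protein captured on protein G wells (25 mM Tris pH 8.0, 150 mM NaCl, 0.1% Triton X-100) for 40 min. Ligand stripped at pH 3.5 for 1 min. Then 40 min with varied [³H]-folic acid, two washes, scintillation counting. Kd by nonlinear regression, as fold versus wild type.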
# human FRα = human FRα (Homo sapiens, UniProt P15328); test: saturation radioligand-binding assay with [^3H]-folic acid, wild-type FRα–Fc; conditions: fully glycosylated FRα–Fc
# human FRα, sequence (P15328 23-234): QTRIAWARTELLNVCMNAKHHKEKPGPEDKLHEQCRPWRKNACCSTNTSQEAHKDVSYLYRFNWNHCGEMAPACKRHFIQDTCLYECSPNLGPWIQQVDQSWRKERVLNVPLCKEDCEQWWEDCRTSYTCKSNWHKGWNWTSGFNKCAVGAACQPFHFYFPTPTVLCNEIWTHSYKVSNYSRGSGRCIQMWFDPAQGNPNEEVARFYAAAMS
smiles,measurement,setting,value
Nc1nc(N)c2nc(CNc3ccc(C(=O)N[C@@H](CCC(=O)O)C(=O)O)cc3)cnc2n1 [aminopterin],affinity for FRα compared with folic acid,FRα,reduced affinity
Nc1nc(=O)c2nc(CNc3ccc(C(=O)N[C@@H](CCC(=O)O)C(=O)O)cc3)cnc2[nH]1 [folate],Km,reduced folate carrier,1 to 10 µM
Nc1nc(=O)c2nc(CNc3ccc(C(=O)N[C@@H](CCC(=O)O)C(=O)O)cc3)cnc2[nH]1 [folic acid],effect of the mutation on folic acid binding,[1],little effect
same,folic acid-binding affinity compared with the deglycosylated protein,human FRα,similar
CN(Cc1cnc2nc(N)nc(N)c2n1)c1ccc(C(=O)N[C@@H](CCC(=O)O)C(=O)O)cc1 [methotrexate],affinity for FRα compared with folic acid,FRα,reduced affinity

# From publication PMC5797940 (Nature, 2013)
